Assay results: ChEMBL document CHEMBL1158377, “Phenylpyrrole derivatives as neural and inducible nitric oxide synthase (nNOS and iNOS) inhibitors” (Eur J Med Chem, 2009)
The source made the active and inactive calls. The rule behind the calls is not given here.

Tests used:
[1] = target: Nitric oxide synthase 1 (Rattus norvegicus) (UniProt P29476); test: Inhibition of nNOS in Wistar rat striata tissue homogenate assessed as conversion of L-[3H]arginine to L-[3H]citrulline at 1 mM by liquid scintillation spectroscopy; assay type: tissue-based; details: Striatum
Chain of Nitric oxide synthase 1 (Rattus norvegicus) (P29476 whole entry): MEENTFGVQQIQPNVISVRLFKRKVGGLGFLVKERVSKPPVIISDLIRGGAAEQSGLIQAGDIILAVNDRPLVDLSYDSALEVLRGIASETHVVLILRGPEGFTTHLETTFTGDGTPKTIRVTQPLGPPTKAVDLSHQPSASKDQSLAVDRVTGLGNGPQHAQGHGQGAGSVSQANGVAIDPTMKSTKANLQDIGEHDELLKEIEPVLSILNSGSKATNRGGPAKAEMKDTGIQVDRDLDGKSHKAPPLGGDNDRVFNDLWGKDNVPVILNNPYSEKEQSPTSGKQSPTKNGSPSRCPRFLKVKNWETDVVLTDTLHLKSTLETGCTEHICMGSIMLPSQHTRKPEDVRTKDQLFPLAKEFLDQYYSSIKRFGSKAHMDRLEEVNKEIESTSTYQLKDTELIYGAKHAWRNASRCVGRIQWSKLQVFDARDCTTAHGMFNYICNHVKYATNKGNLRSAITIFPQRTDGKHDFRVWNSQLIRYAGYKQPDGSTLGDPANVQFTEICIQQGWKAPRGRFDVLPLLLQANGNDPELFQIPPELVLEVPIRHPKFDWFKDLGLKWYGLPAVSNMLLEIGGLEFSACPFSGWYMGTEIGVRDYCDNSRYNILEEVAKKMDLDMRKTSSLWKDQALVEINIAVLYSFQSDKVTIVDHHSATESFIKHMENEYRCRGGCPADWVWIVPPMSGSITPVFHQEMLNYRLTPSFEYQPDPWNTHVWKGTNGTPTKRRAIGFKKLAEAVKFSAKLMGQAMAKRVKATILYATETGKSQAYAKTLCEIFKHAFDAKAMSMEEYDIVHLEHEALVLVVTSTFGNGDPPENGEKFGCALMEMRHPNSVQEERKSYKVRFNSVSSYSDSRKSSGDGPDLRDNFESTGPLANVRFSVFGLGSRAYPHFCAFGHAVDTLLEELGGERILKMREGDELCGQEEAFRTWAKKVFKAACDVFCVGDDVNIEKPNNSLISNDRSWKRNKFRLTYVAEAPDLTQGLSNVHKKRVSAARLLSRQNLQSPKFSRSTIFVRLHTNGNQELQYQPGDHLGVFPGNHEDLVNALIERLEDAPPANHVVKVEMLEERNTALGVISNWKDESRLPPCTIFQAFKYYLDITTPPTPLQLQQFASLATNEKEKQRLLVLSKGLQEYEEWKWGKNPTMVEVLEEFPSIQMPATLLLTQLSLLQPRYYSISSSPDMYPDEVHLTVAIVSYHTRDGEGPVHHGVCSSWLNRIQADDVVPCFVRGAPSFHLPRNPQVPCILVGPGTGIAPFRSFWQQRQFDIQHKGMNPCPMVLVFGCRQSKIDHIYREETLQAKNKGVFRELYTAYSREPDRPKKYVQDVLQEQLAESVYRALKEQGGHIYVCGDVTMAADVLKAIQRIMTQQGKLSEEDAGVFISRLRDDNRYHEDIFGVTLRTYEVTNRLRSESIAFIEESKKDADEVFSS
In short: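 Male Wistar rats killed by cervical dislocation; fresh striata homogenized in Tris-HCl pH 7.6 with protease inhibitors, spun 1000g 5 min. Supernatant incubated 30 min at 37 °C with 10 µM L-arginine plus 50 nM L-[3H]-arginine, CaCl2, BH4, FAD, NADPH 0.75 mM final; compound 1 mM final in DMSO. Dowex-50W separation; citrulline by scintillation; NADPH-omitted blank subtracted. Three experiments in triplicate, four striata each.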

[2] = target: Nitric oxide synthase, inducible (Rattus norvegicus) (UniProt Q06518); test: Inhibition of iNOS in LPS-treated Wistar rat lung tissue homogenate assessed as conversion of L-[3H]arginine to L-[3H]citrulline at 1 mM by liquid scintillation spectroscopy
Chain of Nitric oxide synthase, inducible (Rattus norvegicus) (Q06518 whole entry): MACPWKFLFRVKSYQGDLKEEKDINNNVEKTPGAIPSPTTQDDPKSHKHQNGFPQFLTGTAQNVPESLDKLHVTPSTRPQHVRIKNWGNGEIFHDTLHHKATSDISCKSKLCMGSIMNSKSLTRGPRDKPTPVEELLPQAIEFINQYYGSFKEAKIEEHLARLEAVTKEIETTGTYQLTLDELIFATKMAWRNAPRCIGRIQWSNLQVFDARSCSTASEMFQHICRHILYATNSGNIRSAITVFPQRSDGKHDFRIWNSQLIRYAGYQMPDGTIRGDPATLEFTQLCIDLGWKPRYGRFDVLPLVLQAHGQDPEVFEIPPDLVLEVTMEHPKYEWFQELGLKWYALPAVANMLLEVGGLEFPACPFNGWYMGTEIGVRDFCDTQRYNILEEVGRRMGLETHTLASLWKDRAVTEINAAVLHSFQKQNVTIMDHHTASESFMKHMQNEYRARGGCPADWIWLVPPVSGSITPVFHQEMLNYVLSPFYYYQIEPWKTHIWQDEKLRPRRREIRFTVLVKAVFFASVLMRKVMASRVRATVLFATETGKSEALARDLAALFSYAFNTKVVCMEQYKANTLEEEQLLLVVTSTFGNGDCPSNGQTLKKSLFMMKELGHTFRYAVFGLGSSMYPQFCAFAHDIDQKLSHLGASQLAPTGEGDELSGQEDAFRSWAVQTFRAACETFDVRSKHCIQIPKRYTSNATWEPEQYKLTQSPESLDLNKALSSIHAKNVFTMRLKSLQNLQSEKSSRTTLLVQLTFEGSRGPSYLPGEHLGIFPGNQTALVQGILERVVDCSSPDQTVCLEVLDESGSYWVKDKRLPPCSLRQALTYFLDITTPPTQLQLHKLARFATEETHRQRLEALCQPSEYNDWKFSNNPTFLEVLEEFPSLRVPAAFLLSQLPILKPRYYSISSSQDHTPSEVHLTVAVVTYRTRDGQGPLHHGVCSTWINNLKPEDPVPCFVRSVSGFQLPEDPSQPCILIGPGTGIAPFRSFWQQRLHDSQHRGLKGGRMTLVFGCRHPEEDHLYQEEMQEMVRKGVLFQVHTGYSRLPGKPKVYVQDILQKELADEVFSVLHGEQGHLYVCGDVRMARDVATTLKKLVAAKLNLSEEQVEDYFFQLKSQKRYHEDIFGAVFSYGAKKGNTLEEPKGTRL
In short: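 iNOS induced in Wistar rats by LPS 20 mg/Kg i.v.; lungs taken 8 h later, homogenized in ice-cold Tris-HCl pH 7.6 with protease inhibitors, then incubated with 10 mM EDTA to remove nNOS activity. Conversion of L-[3H]-arginine to L-[3H]-citrulline at 37 °C for 30 min with NADPH, compound 1 mM final; Dowex separation, scintillation counting.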

[3] = Binding affinity to CaCAM
[4] = target: Nitric oxide synthase 1 (Mus musculus) (UniProt Q9Z0J4); test: Inhibition of cytosolic nNOS in stantia nigra isolated from MPTP-induced parkinson's disease C57/Bl6 mouse model assessed as L-[3H]citrulline per mg of protein at 20 mg/kg, b.w 1 hr before MPTP challenge after 32 hrs by liquid scintillation spectroscopy; assay type: organism-based; parameters: dose 20 mg/kg
Chain of Nitric oxide synthase 1 (Mus musculus) (Q9Z0J4 whole entry): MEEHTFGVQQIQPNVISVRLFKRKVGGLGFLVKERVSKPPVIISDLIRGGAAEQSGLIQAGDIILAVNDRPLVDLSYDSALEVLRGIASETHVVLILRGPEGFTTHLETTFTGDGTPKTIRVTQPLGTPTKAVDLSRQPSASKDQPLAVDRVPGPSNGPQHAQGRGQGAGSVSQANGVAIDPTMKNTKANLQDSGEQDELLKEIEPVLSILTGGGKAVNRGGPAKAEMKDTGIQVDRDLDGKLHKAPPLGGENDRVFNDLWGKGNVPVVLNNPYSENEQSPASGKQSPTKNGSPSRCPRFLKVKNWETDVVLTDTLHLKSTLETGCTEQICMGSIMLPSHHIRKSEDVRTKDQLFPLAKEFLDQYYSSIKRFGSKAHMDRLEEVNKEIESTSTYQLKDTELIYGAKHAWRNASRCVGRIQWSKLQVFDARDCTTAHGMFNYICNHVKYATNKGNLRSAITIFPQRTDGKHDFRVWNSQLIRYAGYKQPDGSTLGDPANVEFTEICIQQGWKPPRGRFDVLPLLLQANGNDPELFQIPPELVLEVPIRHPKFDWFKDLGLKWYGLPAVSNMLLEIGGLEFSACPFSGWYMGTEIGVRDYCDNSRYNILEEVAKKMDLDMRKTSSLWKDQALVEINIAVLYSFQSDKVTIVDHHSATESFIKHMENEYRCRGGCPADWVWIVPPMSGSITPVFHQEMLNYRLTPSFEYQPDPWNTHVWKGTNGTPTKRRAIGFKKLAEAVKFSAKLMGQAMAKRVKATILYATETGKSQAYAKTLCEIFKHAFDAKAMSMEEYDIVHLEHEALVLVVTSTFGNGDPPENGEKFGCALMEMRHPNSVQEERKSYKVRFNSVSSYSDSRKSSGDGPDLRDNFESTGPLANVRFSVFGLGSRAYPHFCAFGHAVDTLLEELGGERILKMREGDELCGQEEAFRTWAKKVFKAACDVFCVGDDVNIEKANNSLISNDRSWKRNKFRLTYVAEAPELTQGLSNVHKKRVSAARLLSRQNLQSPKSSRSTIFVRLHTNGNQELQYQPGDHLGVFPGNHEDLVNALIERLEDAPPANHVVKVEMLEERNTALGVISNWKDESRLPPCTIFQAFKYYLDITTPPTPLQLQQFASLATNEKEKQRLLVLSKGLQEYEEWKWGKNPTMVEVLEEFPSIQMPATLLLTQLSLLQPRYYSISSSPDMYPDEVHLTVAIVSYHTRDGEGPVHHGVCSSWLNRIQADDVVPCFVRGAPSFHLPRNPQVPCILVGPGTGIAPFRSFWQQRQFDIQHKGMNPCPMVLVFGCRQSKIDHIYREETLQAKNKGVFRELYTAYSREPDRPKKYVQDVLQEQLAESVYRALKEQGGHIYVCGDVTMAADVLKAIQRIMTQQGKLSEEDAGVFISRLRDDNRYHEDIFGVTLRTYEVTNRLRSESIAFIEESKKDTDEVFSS
In short: (§1)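 C57/Bl6 mice (22–28 g) given MPTP 15 mg/kg s.c. at 0, 2, 4, 6, 24, 26 and 28 h; single compound dose 20 mg/kg b.w. 1 h before first MPTP; controls got ethanol/saline vehicle. Killed 32 h after treatments; substantia nigra cytosol and mitochondria assayed by L-[3H]-citrulline formation, as pmol/mg protein/min. Seven experiments in triplicate, four SN each.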

[5] = target: Nitric oxide synthase 1 (Mus musculus) (UniProt Q9Z0J4); test: Inhibition of constitutive mitochondrial NOS in stantia nigra isolated from MPTP-induced parkinson's disease C57/Bl6 mouse model assessed as L-[3H]citrulline per mg of protein at 20 mg/kg, b.w 1 hr before MPTP challenge after 32 hrs by liquid scintillation spectroscopy; assay type: organism-based; parameters: dose 20 mg/kg; in short: as §1
[6] = target: T1, Nitric oxide synthase, inducible (Mus musculus) (UniProt P29477); test: Inhibition of inducible mitochondrial NOS in stantia nigra isolated from MPTP-induced parkinson's disease C57/Bl6 mouse model assessed as L-[3H]citrulline per mg of protein at 20 mg/kg, b.w 1 hr before MPTP challenge after 32 hrs by liquid scintillation spectroscopy; assay type: organism-based; parameters: dose 20 mg/kg; in short: as §1
T1 sequence (whole entry): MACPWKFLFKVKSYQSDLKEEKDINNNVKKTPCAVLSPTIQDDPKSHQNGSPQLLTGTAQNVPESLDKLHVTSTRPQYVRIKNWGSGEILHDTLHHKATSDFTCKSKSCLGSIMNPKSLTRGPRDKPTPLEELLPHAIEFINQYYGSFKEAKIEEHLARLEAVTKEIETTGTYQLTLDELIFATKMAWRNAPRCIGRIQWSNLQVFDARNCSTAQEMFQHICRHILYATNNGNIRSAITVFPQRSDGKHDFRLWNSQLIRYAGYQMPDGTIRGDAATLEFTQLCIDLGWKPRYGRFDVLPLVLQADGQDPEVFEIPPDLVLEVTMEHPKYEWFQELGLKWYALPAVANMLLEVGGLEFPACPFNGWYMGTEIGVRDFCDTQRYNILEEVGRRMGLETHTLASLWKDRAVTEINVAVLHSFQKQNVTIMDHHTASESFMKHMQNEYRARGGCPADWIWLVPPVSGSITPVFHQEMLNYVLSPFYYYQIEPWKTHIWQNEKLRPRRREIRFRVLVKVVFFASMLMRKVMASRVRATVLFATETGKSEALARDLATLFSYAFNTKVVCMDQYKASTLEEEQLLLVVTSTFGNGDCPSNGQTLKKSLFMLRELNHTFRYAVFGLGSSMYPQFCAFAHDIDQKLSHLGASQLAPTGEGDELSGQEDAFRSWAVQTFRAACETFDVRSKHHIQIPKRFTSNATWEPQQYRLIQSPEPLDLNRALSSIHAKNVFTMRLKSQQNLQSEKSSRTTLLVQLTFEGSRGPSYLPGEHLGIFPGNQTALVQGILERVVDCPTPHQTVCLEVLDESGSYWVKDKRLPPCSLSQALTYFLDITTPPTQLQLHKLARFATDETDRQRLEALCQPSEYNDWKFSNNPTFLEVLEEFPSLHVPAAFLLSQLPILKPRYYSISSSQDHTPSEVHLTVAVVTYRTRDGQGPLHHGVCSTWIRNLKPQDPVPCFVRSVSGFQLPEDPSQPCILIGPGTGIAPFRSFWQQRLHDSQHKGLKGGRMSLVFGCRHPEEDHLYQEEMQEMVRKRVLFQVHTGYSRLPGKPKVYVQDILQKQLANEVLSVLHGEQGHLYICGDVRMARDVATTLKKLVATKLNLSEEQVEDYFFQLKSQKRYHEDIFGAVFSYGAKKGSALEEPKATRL

[7] = target: T1, Nitric oxide synthase, inducible (Mus musculus); test: Inhibition of cytosolic iNOS in stantia nigra isolated from MPTP-induced parkinson's disease C57/Bl6 mouse model assessed as L-[3H]citrulline per mg of protein at 20 mg/kg, b.w 1 hr before MPTP challenge after 32 hrs by liquid scintillation spectroscopy; assay type: organism-based; parameters: dose 20 mg/kg; in short: as §1
[8] = target: Nitric oxide synthase 1 (Homo sapiens) (UniProt P29475); test: Inhibition of nNOS

inhibition [1] [%] | inhibition [2] [%] | Activity [3] | Activity [4] [pmol/min] | Activity [5] [pmol/min] | Activity [6] [pmol/min] | Activity [7] [pmol/min] | inhibition [8] | SMILES
36.5 | 3.33 | inactive | – | – | – | – | – | CCCCNC(=O)c1ccc(-c2cc(Cl)ccc2N)[nH]1
– | 13.2 | inactive | – | – | – | – | – | CCCNC(=O)c1ccc(-c2ccccc2N)[nH]1
– | – | – | – | – | – | – | Dose-dependent effect | COc1ccc(N)c(C(=O)CCNC(C)=O)c1
7.52 | 28.1 | inactive | – | – | – | – | – | Nc1ccccc1-c1ccc(C(=O)NCc2ccccc2)[nH]1
15 | 3.07 | inactive | – | – | – | – | – | NC(=O)c1ccc(-c2ccccc2N)[nH]1
48.1 | 7.2 | inactive | – | – | – | – | – | Nc1ccc(Cl)cc1-c1ccc(C(=O)NC2CC2)[nH]1
43.5 | 6.78 | inactive | – | – | – | – | – | CCCNC(=O)c1ccc(-c2cc(OC)ccc2N)[nH]1
13.4 | 17.2 | inactive | – | – | – | – | – | Nc1ccccc1-c1ccc(C(=O)NC2CCCCC2)[nH]1
15.3 | 26.2 | inactive | – | – | – | – | – | COc1ccc(N)c(-c2ccc(C(=O)NC3CCCC3)[nH]2)c1
-0.01 | 7.53 | inactive | – | – | – | – | – | CCCCNC(=O)c1ccc(-c2ccccc2N)[nH]1
9.56 | 16 | inactive | – | – | – | – | – | Cn1c(C(N)=O)ccc1-c1ccccc1N
33.4 | 2.8 | inactive | – | – | – | – | – | CCNC(=O)c1ccc(-c2cc(Cl)ccc2N)[nH]1
34.5 | 5.34 | inactive | – | – | – | – | – | NC(=O)c1ccc(-c2cc(Cl)ccc2N)[nH]1
32.5 | 21.4 | inactive | – | – | – | – | – | COc1ccc(N)c(-c2ccc(C(=O)NC3CC3)[nH]2)c1
– | 26.2 | inactive | – | – | – | – | – | CNC(=O)c1ccc(-c2cc(OC)ccc2N)[nH]1
8.44 | 20.1 | inactive | – | – | – | – | – | Nc1ccccc1-c1ccc(C(=O)NC2CCC2)[nH]1
8.89 | 22.4 | inactive | – | – | – | – | – | COc1ccc(N)c(-c2ccc(C(=O)NCc3ccccc3)[nH]2)c1
4.15 | 20.5 | inactive | – | – | – | – | – | CCNC(=O)c1ccc(-c2ccccc2N)[nH]1
– | 32.7 | inactive | 65.5 | 9.95 | 7.46 | 5.78 | – | CNC(=O)c1ccc(-c2ccccc2N)[nH]1
5.36 | 52.8 | inactive | 74.3 | 14.1 | 9.45 | 6.53 | – | Nc1ccccc1-c1ccc(C(=O)NC2CCCC2)[nH]1
– | – | – | – | – | – | – | Dose-dependent effect | COc1ccc(N)c(C(=O)CC(NC(C)=O)C(=O)O)c1 (stereo unspecified)
– | – | – | 19.9 | 13.8 | 23.6 | 19 | Dose-dependent effect | COc1ccc2[nH]cc(CCNC(C)=O)c2c1
– | 8.95 | inactive | – | – | – | – | – | COc1ccc(N)c(-c2ccc(C(N)=O)[nH]2)c1
17.1 | 1.27 | inactive | – | – | – | – | – | CNC(=O)c1ccc(-c2cc(Cl)ccc2N)[nH]1
2.92 | -1.1 | inactive | – | – | – | – | – | Nc1ccccc1-c1ccc(C(=O)NC2CC2)[nH]1

SMILES | inhibition [1] [%] | inhibition [2] [%] | Activity [3] | Activity [4] [pmol/min] | Activity [5] [pmol/min] | Activity [6] [pmol/min] | Activity [7] [pmol/min] | inhibition [8]
CN1CC=C(c2ccccc2)CC1 | – | – | – | 83.7 | 25.9 | 43.8 | 29.4 | –
